ChEMBL document CHEMBL1135533, “Synthesis and in vitro studies of novel pyrimidinyl peptidomimetics as potential antimalarial therapeutic agents” (J Med Chem, 2002)
≈ marks a conversion by molar mass, not a printed value.

Assays:
Colon cell line = experiment: In vitro inhibition of cell growth in human colon cell line.; format: functional, cell-based
Method in brief: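 SW620 colon cells grown and tested in RPMI-1640 with 10% FBS. Serially diluted compound was placed in wells, cells were seeded straight onto it, and solvent blanks were included. After 72 h, cells were fixed with cold TCA (10% final) for 1 h at 4 °C, stained 30 min with 0.4% SRB in 1% acetic acid, and bound dye was solubilized in 10 mM Tris base, pH 10.5.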

Plasmodium falciparum [1] = experiment: Inhibitory activity against chloroquine-sensitive Plasmodium falciparum D6 (CDC/Sierra Leone I); format: functional, organism-based
Method in brief: (§1)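 Drug stocks in DMSO, diluted 400-fold into RPMI 1640 with 25 mM Hepes, 32 mM NaHCO3 and 10% Albumax I, then 2-fold serial dilutions (over 11 concentrations). Parasites exposed 48 h at 37 °C under 5% O2/5% CO2/90% N2, then [3H]hypoxanthine added for a further 18 h. Uptake counted by scintillation; IC50 from nonlinear regression logistic dose-response fit.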

Neuronal cell line = experiment: In vitro inhibition of cell growth in human neuronal cell line.; format: functional, cell-based
Plasmodium falciparum [2] = experiment: Inhibitory activity against chloroquine-resistant Plasmodium falciparum W-2 Indochina III; format: functional, organism-based; method in brief: as §1

Row | SMILES | IC50 (Colon cell line) [µg/mL] | IC50 (Plasmodium falciparum [1]) [µg/mL] | IC50 (Neuronal cell line) [µg/mL] | IC50 (Plasmodium falciparum [2]) [µg/mL]
1 | COC(=O)/C(=C/Cn1c(-c2ccccc2)ncc(NC(=O)OCc2ccccc2)c1=O)COC(=O)c1ccc([N+](=O)[O-])cc1 | 7.6 (≈ 12.7 µM) | 0.024 (≈ 0.0401 µM) | 1.75 (≈ 2.92 µM) | 0.024 (≈ 0.0401 µM)
2 | COC(=O)/C(=C/[C@H](C)NC(=O)Cn1c(-c2ccccc2)ncc(NC(=O)OCc2ccccc2)c1=O)COC(C)=O | 1.6 (≈ 2.84 µM) | 0.009 (≈ 0.016 µM) | 1.1 (≈ 1.96 µM) | 0.01 (≈ 0.0178 µM)
3 | COC(=O)/C(=C/Cn1c(-c2ccccc2)ncc(NC(=O)OCc2ccccc2)c1=O)CO | > 50 | 0.016 (≈ 0.0356 µM) | 0.95 (≈ 2.11 µM) | 0.017 (≈ 0.0378 µM)
4 | COC(=O)/C(=C/Cn1c(-c2ccccc2)ncc(NC(=O)N2CCN(C(C)=O)CC2)c1=O)COC(C)=O | > 50 | 0.017 (≈ 0.0332 µM) | 13.8 (≈ 27 µM) | 0.018 (≈ 0.0352 µM)
5 | COC(=O)/C(=C/Cn1c(-c2ccccc2)ncc(NC(=O)OCc2ccccc2)c1=O)COC(C)=O | > 50 | 0.017 (≈ 0.0346 µM) | 0.92 (≈ 1.87 µM) | 0.017 (≈ 0.0346 µM)
6 | COC(=O)/C(=C/Cn1c(-c2ccccc2)ncc(NC(=O)OCc2ccccc2)c1=O)COC(=O)c1ccccc1 | 13.5 (≈ 24.4 µM) | 0.027 (≈ 0.0488 µM) | 2.6 (≈ 4.7 µM) | 0.028 (≈ 0.0506 µM)
